Assay results reported in ChEMBL document CHEMBL5143661, “Efficiency of bis-amidate phosphonate prodrugs” (Bioorg Med Chem Lett, 2022).

Tests used:
[1] = Induction of interferon gamma production in human Vgamma9Vdelta2 T cells pretreated with K562 cells followed by compound washout and cocultured with Vgamma9Vdelta2 T cells and measured after 240 mins by ELISA; assay type: functional, cell-based; settings: Vgamma9Vdelta2 T cell
Summary of the method: (§1)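 K562 cells loaded with compound over a dose range for 15, 60 or 240 min, washed, then co-cultured with human Vγ9Vδ2 T cells.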

[2] = Stability of the compound in human K562 cell lysates in lysis buffer assessed as parent compound remaining measured after 4 hrs; assay type: ADME, subcellular; settings: k562, 4 h
Summary of the method: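 Compound incubated 4 h in K562 cell extract, 5 mg/mL in lysis buffer; percent parent remaining determined (n=2).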

[3] = Induction of interferon gamma production in human Vgamma9Vdelta2 T cells pretreated with K562 cells followed by compound washout and cocultured with Vgamma9Vdelta2 T cells and measured after 60 mins by ELISA; assay type: functional, cell-based; settings: Vgamma9Vdelta2 T cell; summary of the method: as §1
K562 = test: Cytotoxicity against human K562 cells assessed as inhibition of cell growth incubated for 72 hrs; assay type: functional, cell-based; settings: K562, 72 h
[4] = Induction of interferon gamma production in human Vgamma9Vdelta2 T cells pretreated with K562 cells followed by compound washout and cocultured with Vgamma9Vdelta2 T cells and measured after 15 mins by ELISA; assay type: functional, cell-based; settings: Vgamma9Vdelta2 T cell; summary of the method: as §1
[5] = Stability of the compound in 50% plasma (unknown origin) in PBS assessed as parent compound remaining measured after 24 hrs; assay type: ADME, cell-free; settings: unidentified
Summary of the method: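 Compound incubated 24 h in 50% plasma diluted in phosphate-buffered saline; percent parent remaining determined (n=2).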

[6] = Induction of Vgamma9Vdelta2 T cell proliferation in human peripheral blood; assay type: functional, cell-based

## C/C(=C\CCP(=O)(OCOC(=O)C(C)(C)C)OCOC(=O)C(C)(C)C)CO
[1]
  EC50: 0.024 µM
[2]
  Stability: 0%
[3]
  EC50: 0.03 µM
K562
  IC50: > 100 µM
[4]
  EC50: 0.043 µM

## CCOC(=O)[C@H](C)NP(=O)(CCC=C(C)C)N[C@@H](C)C(=O)OCC
[2]
  Stability: 31%
[5]
  Stability: 70%

## CCOC(=O)CNP(=O)(CC/C=C(\C)CO)NCC(=O)OCC
[1]
  EC50: 1.6 µM
[2]
  Stability: 57%
[6]
  EC50: 0.043 µM
[3]
  EC50: 7.2 µM
K562
  IC50: > 100 µM
[4]
  EC50: 23 µM
[5]
  Stability: 82%

## COC(=O)[C@@H](NP(=O)(CCC=C(C)C)N[C@H](C(=O)OC)C(C)C)C(C)C
[2]
  Stability: 85%
[5]
  Stability: 99%

## CC(C)=CCCP(=O)(N[C@@H](C)C(=O)OC(C)C)N[C@@H](C)C(=O)OC(C)C
[2]
  Stability: 79%
[5]
  Stability: 90%

## CCOC(=O)CNP(=O)(CCC=C(C)C)NCC(=O)OCC
[2]
  Stability: 86%
[5]
  Stability: 82%

## COC(=O)[C@@H](NP(=O)(CC/C=C(\C)CO)N[C@H](C(=O)OC)C(C)C)C(C)C
[1]
  EC50: 1.9 µM
[2]
  Stability: 74%
[6]
  EC50: 0.03 µM
[3]
  EC50: 5.7 µM
K562
  IC50: 10 µM
[4]
  EC50: 14 µM
[5]
  Stability: 86%

## CCOC(=O)CNP(=O)(CC/C=C(\C)CO)Oc1ccccc1 (racemic)
[1]
  EC50: 0.051 µM
[2]
  Stability: 86%
[3]
  EC50: 0.23 µM
K562
  IC50: > 100 µM
[4]
  EC50: 1.5 µM
